In ChEMBL document CHEMBL1275526, “Differential azole antifungal efficacies contrasted using a Saccharomyces cerevisiae strain humanized for sterol 14 alpha-demethylase at the homologous locus” (2008):
Converted amounts (≈) assume the structure as drawn.

Columns and labels:
Format in all cases: functional
Saccharomyces cerevisiae [1] = assay: Antifungal activity against Saccharomyces cerevisiae BY4741 assessed as growth rate at 1 ug/ml (reference value: 0.144%)
Saccharomyces cerevisiae [2] = assay: Antifungal activity against Saccharomyces cerevisiae BY4741 harboring human CYP51 by broth microdilution method
Summary of the method: (§1)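 Adapted CLSI M-27A broth microdilution for S. cerevisiae, run in triplicate. Overnight cultures were diluted in YM, pH 7.0, to 2.5 x 10^3 cells/ml, with drug diluted in YM over 0 to 16 or 0 to 128 µg/ml depending on azole. Plates were incubated 48 h at 30°C. MIC was the concentration giving 80% growth inhibition.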

Saccharomyces cerevisiae [3] = assay: Antifungal activity against Saccharomyces cerevisiae BY4741 harboring human CYP51 assessed as growth rate at 1 ug/ml (reference value: 0.157%); conditions: at 1 µg/mL
Saccharomyces cerevisiae [4] = assay: Antifungal activity against wild-type Saccharomyces cerevisiae BY4741 by broth microdilution method; summary of the method: as §1
Saccharomyces cerevisiae [5] = assay: Antifungal activity against Saccharomyces cerevisiae BY4741 assessed as growth rate at 0.5 ug/ml (reference value: 0.144%)
Saccharomyces cerevisiae [6] = assay: Antifungal activity against Saccharomyces cerevisiae BY4741 assessed as growth rate at 2 ug/ml (reference value: 0.144%)
Saccharomyces cerevisiae [7] = assay: Antifungal activity against Saccharomyces cerevisiae BY4741 harboring human CYP51 assessed as growth rate at 2 ug/ml (reference value: 0.157%); conditions: at 2 µg/mL
Saccharomyces cerevisiae [8] = assay: Antifungal activity against Saccharomyces cerevisiae BY4741 harboring human CYP51 assessed as growth rate at 0.5 ug/ml (reference value: 0.157%); conditions: at 0.5 µg/mL
Saccharomyces cerevisiae [9] = assay: Antifungal activity against Saccharomyces cerevisiae BY4741 assessed as growth rate at 0.125 ug/ml (reference value: 0.144%)
Saccharomyces cerevisiae [10] = assay: Antifungal activity against Saccharomyces cerevisiae BY4741 harboring human CYP51 assessed as growth rate at 4 ug/ml (reference value: 0.157%); conditions: at 4 µg/mL
Saccharomyces cerevisiae [11] = assay: Antifungal activity against Saccharomyces cerevisiae BY4741 harboring human CYP51 assessed as accumulation of lanosterol at 0.25 ug/ml (reference value: 23+/- 1.08 %)
Saccharomyces cerevisiae [12] = assay: Antifungal activity against Saccharomyces cerevisiae BY4741 assessed as growth rate at 16 ug/ml (reference value: 0.144%)
Saccharomyces cerevisiae [13] = assay: Antifungal activity against Saccharomyces cerevisiae BY4741 assessed as growth rate at 0.25 ug/ml (reference value: 0.144%)
Saccharomyces cerevisiae [14] = assay: Antifungal activity against wild-type Saccharomyces cerevisiae BY4741 assessed as accumulation of ergosterol at 0.25 ug/ml (reference value: 57+/- 1.00 %)
Saccharomyces cerevisiae [15] = assay: Antifungal activity against Saccharomyces cerevisiae BY4741 harboring human CYP51 assessed as growth rate at 8 ug/ml (reference value: 0.157%); conditions: at 8 µg/mL
Saccharomyces cerevisiae [16] = assay: Antifungal activity against wild-type Saccharomyces cerevisiae BY4741 assessed as accumulation of lanosterol at 0.25 ug/ml (reference value: 17+/- 1.22 %)
Saccharomyces cerevisiae [17] = assay: Antifungal activity against Saccharomyces cerevisiae BY4741 assessed as growth rate at 8 ug/ml (reference value: 0.144%)
Saccharomyces cerevisiae [18] = assay: Antifungal activity against Saccharomyces cerevisiae BY4741 harboring human CYP51 assessed as accumulation of 14-alpha-methylergosta-8,24(28)-dien-3beta-6alpha-diol at 0.25 ug/ml
Saccharomyces cerevisiae [19] = assay: Antifungal activity against Saccharomyces cerevisiae BY4741 harboring human CYP51 assessed as growth rate at 16 ug/ml (reference value: 0.157%); conditions: at 16 µg/mL
Saccharomyces cerevisiae [20] = assay: Antifungal activity against Saccharomyces cerevisiae BY4741 harboring human CYP51 assessed as accumulation of ergosterol at 0.25 ug/ml (reference value: 54+/- 0.82 %)
Saccharomyces cerevisiae [21] = assay: Antifungal activity against Saccharomyces cerevisiae BY4741 harboring human CYP51 assessed as growth rate at 0.125 ug/ml (reference value: 0.157%); conditions: at 0.125 µg/mL
Saccharomyces cerevisiae [22] = assay: Antifungal activity against wild-type Saccharomyces cerevisiae BY4741 assessed as accumulation of 14-alpha-methylergosta-8,24(28)-dien-3beta-6alpha-diol at 0.25 ug/ml
Saccharomyces cerevisiae [23] = assay: Antifungal activity against Saccharomyces cerevisiae BY4741 assessed as growth rate at 4 ug/ml (reference value: 0.144%)
Saccharomyces cerevisiae [24] = assay: Antifungal activity against Saccharomyces cerevisiae BY4741 harboring human CYP51 assessed as growth rate at 0.25 ug/ml (reference value: 0.157%); conditions: at 0.25 µg/mL
Saccharomyces cerevisiae [25] = assay: Antifungal activity against Saccharomyces cerevisiae BY4741 harboring human CYP51 assessed as accumulation of 14-alpha-methylergosta-8,24(28)-dien-3beta-6alpha-diol at 8 ug/ml
Saccharomyces cerevisiae [26] = assay: Antifungal activity against wild-type Saccharomyces cerevisiae BY4741 assessed as accumulation of 14-alpha-methylergosta-8,24(28)-dien-3beta-6alpha-diol at 8 ug/ml
Saccharomyces cerevisiae [27] = assay: Antifungal activity against wild-type Saccharomyces cerevisiae BY4741 assessed as accumulation of ergosterol at 8 ug/ml (reference value: 57+/- 1.00 %)
Saccharomyces cerevisiae [28] = assay: Antifungal activity against Saccharomyces cerevisiae BY4741 harboring human CYP51 assessed as accumulation of ergosterol at 8 ug/ml (reference value: 54+/- 0.82 %)
Saccharomyces cerevisiae [29] = assay: Antifungal activity against wild-type Saccharomyces cerevisiae BY4741 assessed as accumulation of lanosterol at 8 ug/ml (reference value: 17+/- 1.22 %)
Saccharomyces cerevisiae [30] = assay: Antifungal activity against Saccharomyces cerevisiae BY4741 harboring human CYP51 assessed as accumulation of ergosterol at 16 ug/ml (reference value: 54+/- 0.82 %)
Saccharomyces cerevisiae [31] = assay: Antifungal activity against Saccharomyces cerevisiae BY4741 harboring human CYP51 assessed as accumulation of 14-alpha-methylergosta-8,24(28)-dien-3beta-6alpha-diol at 16 ug/ml
Saccharomyces cerevisiae [32] = assay: Antifungal activity against wild-type Saccharomyces cerevisiae BY4741 assessed as accumulation of lanosterol at 16 ug/ml (reference value: 17+/- 1.22 %)
Saccharomyces cerevisiae [33] = assay: Antifungal activity against Saccharomyces cerevisiae BY4741 harboring human CYP51 assessed as accumulation of lanosterol at 16 ug/ml (reference value: 23+/- 1.08 %)
Saccharomyces cerevisiae [34] = assay: Antifungal activity against wild-type Saccharomyces cerevisiae BY4741 assessed as accumulation of 14-alpha-methylergosta-8,24(28)-dien-3beta-6alpha-diol at 16 ug/ml
Saccharomyces cerevisiae [35] = assay: Antifungal activity against wild-type Saccharomyces cerevisiae BY4741 assessed as accumulation of 14-alpha-methylergosta-8,24(28)-dien-3beta-6alpha-diol at 4 ug/ml
Saccharomyces cerevisiae [36] = assay: Antifungal activity against wild-type Saccharomyces cerevisiae BY4741 assessed as accumulation of ergosterol at 4 ug/ml (reference value: 57+/- 1.00 %)
Saccharomyces cerevisiae [37] = assay: Antifungal activity against Saccharomyces cerevisiae BY4741 harboring human CYP51 assessed as accumulation of lanosterol at 4 ug/ml (reference value: 23+/- 1.08 %)
Saccharomyces cerevisiae [38] = assay: Antifungal activity against Saccharomyces cerevisiae BY4741 harboring human CYP51 assessed as accumulation of ergosterol at 4 ug/ml (reference value: 54+/- 0.82 %)
Saccharomyces cerevisiae [39] = assay: Antifungal activity against Saccharomyces cerevisiae BY4741 harboring human CYP51 assessed as accumulation of 14-alpha-methylergosta-8,24(28)-dien-3beta-6alpha-diol at 4 ug/ml
Saccharomyces cerevisiae [40] = assay: Antifungal activity against wild-type Saccharomyces cerevisiae BY4741 assessed as accumulation of lanosterol at 4 ug/ml (reference value: 17+/- 1.22 %)

Row | Structure (SMILES) | Activity (Saccharomyces cerevisiae [1]) [%] | MIC (Saccharomyces cerevisiae [2]) [µg/mL] | Activity (Saccharomyces cerevisiae [3]) [%] | MIC (Saccharomyces cerevisiae [4]) [µg/mL] | Activity (Saccharomyces cerevisiae [5]) [%] | Activity (Saccharomyces cerevisiae [6]) [%] | Activity (Saccharomyces cerevisiae [7]) [%] | Activity (Saccharomyces cerevisiae [8]) [%] | Activity (Saccharomyces cerevisiae [10]) [%] | Activity (Saccharomyces cerevisiae [12]) [%] | Activity (Saccharomyces cerevisiae [15]) [%] | Activity (Saccharomyces cerevisiae [17]) [%] | Activity (Saccharomyces cerevisiae [19]) [%] | Activity (Saccharomyces cerevisiae [23]) [%] | also measured
1 | Clc1ccc(COC(Cn2ccnc2)c2ccc(Cl)cc2Cl)cc1 (stereo not drawn) [ECONAZOLE] | 0.084 | 8 (≈ 21 µM) | 0.157 | 8 (≈ 21 µM) | – | – | – | – | – | – | – | – | – | – | –
2 | Clc1ccc(COC(Cn2ccnc2)c2ccc(Cl)cc2Cl)c(Cl)c1 (stereo not drawn) [MICONAZOLE] | 0.034 | 8 (≈ 19.2 µM) | 0.141 | 8 (≈ 19.2 µM) | 0.024 | 0.023 | 0.167 | 0.174 | – | – | – | – | – | – | –
3 | Clc1ccccc1C(c1ccccc1)(c1ccccc1)n1ccnc1 [CLOTRIMAZOLE] | 0.123 | 8 (≈ 23.2 µM) | 0.173 | 8 (≈ 23.2 µM) | 0.11 | 0.088 | 0.169 | 0.162 | – | – | – | – | – | – | –
4 | C[C@@H](c1ncncc1F)[C@](O)(Cn1cncn1)c1ccc(F)cc1F [VORICONAZOLE] | 0.039 | > 128 | 0.156 | 0.125 (≈ 0.358 µM) | 0.046 | 0.051 | 0.154 | 0.153 | 0.154 | 0.039 | 0.168 | 0.043 | 0.159 | 0.043 | Activity (Saccharomyces cerevisiae [9]): 0.057%; Activity (Saccharomyces cerevisiae [11]): 27%; Activity (Saccharomyces cerevisiae [13]): 0.046%; Activity (Saccharomyces cerevisiae [14]): 10%; Activity (Saccharomyces cerevisiae [16]): 35%; Activity (Saccharomyces cerevisiae [18]): 4%; Activity (Saccharomyces cerevisiae [20]): 49%; Activity (Saccharomyces cerevisiae [21]): 0.157%; Activity (Saccharomyces cerevisiae [22]): 24%; Activity (Saccharomyces cerevisiae [24]): 0.159%
5 | CCC(C)n1ncn(-c2ccc(N3CCN(c4ccc(OCC5COC(Cn6cncn6)(c6ccc(Cl)cc6Cl)O5)cc4)CC3)cc2)c1=O (stereo not drawn) [ITRACONAZOLE] | 0.042 | > 128 | 0.176 | 1 (≈ 1.42 µM) | 0.042 | 0.044 | 0.17 | 0.166 | 0.136 | 0.035 | 0.164 | 0.036 | 0.136 | 0.039 | Activity (Saccharomyces cerevisiae [25]): 5%; Activity (Saccharomyces cerevisiae [26]): 24%; Activity (Saccharomyces cerevisiae [27]): 6%; Activity (Saccharomyces cerevisiae [28]): 52%; Activity (Saccharomyces cerevisiae [29]): 42%
6 | OC(Cn1cncn1)(Cn1cncn1)c1ccc(F)cc1F [FLUCONAZOLE] | – | > 128 | – | 8 (≈ 26.1 µM) | – | – | – | – | – | 0.03 | 0.16 | 0.036 | 0.171 | – | Activity (Saccharomyces cerevisiae [30]): 46%; Activity (Saccharomyces cerevisiae [31]): 6%; Activity (Saccharomyces cerevisiae [32]): 42%; Activity (Saccharomyces cerevisiae [33]): 24%; Activity (Saccharomyces cerevisiae [34]): 29%
7 | CC(=O)N1CCN(c2ccc(OCC3COC(Cn4ccnc4)(c4ccc(Cl)cc4Cl)O3)cc2)CC1 (stereo not drawn) [KETOCONAZOLE] | – | 8 (≈ 15.1 µM) | – | 1 (≈ 1.88 µM) | – | 0.088 | 0.188 | – | 0.204 | – | 0.119 | 0.039 | – | 0.06 | Activity (Saccharomyces cerevisiae [35]): 19%; Activity (Saccharomyces cerevisiae [36]): 12%; Activity (Saccharomyces cerevisiae [37]): 27%; Activity (Saccharomyces cerevisiae [38]): 51%; Activity (Saccharomyces cerevisiae [39]): 7%; Activity (Saccharomyces cerevisiae [40]): 35%
